Reference: ChEMBL document CHEMBL1137088, “Distamycin analogues with enhanced lipophilicity: synthesis and antimicrobial activity” (2004)
Converted amounts (≈) assume the structure as drawn. “And” between values parts separate entries of the source, which are not always exact repeats. Equal entries are not always repeated. The source made the active and inactive calls. The calls are words filed in the database; no cut-off is given here.

Experiments:
Enterobacter cloacae = experiment: Antibacterial activity against Enterobacter cloacae NCTC 10005 strain.; type: functional, organism-based
[1] = test system: Mycolicibacterium fortuitum; experiment: Antibacterial activity against Mycobacterium fortuitum NCTC 10394 strain; na = not active; type: functional, organism-based
Staphylococcus aureus [2] = experiment: Antibacterial activity against MRSA PHLS M1 strain; na = not active; type: functional, organism-based
[3] = Antifungal activity against Candida albicans NCPF 3179 strain; na = not active; type: functional
Enterococcus faecalis [4] = experiment: Antibacterial activity against Streptococcus faecalis NCTC 775 strain.; type: functional
Staphylococcus aureus [5] = experiment: Antibacterial activity against Staphylococcus aureus NCTC 6571 strain; na = not active; type: functional, organism-based
Aspergillus niger [6] = experiment: Antifungal activity against Aspergillus niger IMI17454 strain.; type: functional
Escherichia coli [7] = experiment: Antibacterial activity against Escherichia coli NCTC 9001 strain.; type: functional, organism-based
[8] = Antibacterial activity against Proteus vulgaris NCTC 4175 strain; na = not active; type: functional
Klebsiella aerogenes [9] = experiment: Antibacterial activity against Klebsiella aerogenes WRL CN 345 strain; na = not active; type: functional, organism-based
Aspergillus nidulans [10] = experiment: Antifungal activity against Aspergillus nidulans CABI 0160037 strain; na = not active; type: functional
[11] = test system: Mycolicibacterium fortuitum; experiment: Antibacterial activity against Mycobacterium fortuitum NCTC 10394 strain.; type: functional
Enterococcus faecalis [12] = experiment: Antibacterial activity against Streptococcus faecalis NCTC 775 strain; na = not active; type: functional, organism-based
Aspergillus niger [13] = experiment: Antifungal activity against Aspergillus niger IMI17454 strain; na = not active; type: functional
Candida albicans = experiment: Antifungal activity against Candida albicans NCPF 3179 strain.; type: functional
Klebsiella aerogenes [14] = experiment: Antibacterial activity against Klebsiella aerogenes WRL CN 345 strain.; type: functional, WRL CN 375
Proteus vulgaris = experiment: Antibacterial activity against Proteus vulgaris NCTC 4175 strain.; type: functional
Staphylococcus aureus [15] = experiment: Antibacterial activity against methicillin-resistant Staphylococcus aureus (MRSA) PHLS M1 strain.; type: functional
How it was run: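 Read-out is the minimum inhibitory concentration, reported in µM. Amoxycillin is tested alongside as the reference antibiotic.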

Staphylococcus aureus [16] = experiment: Antibacterial activity against Staphylococcus aureus NCTC 6571 strain.; type: functional
Escherichia coli [17] = experiment: Antibacterial activity against Escherichia coli NCTC 9001 strain; type: functional
[18] = Antibacterial activity against Enterobacter cloacae NCTC 10005 strain; type: functional
Aspergillus nidulans [19] = experiment: Antifungal activity against Aspergillus nidulans CABI 0160037 strain; type: functional
[20] = Aspergillus niger, read-out: MIC
[21] = Candida albicans, read-out: MIC
[22] = Klebsiella aerogenes, WRL CN 375, read-out: MIC

Row | MIC (Enterobacter cloacae) | MIC [1] | MIC (Staphylococcus aureus [2]) | MIC [3] | MIC (Staphylococcus aureus [5]) | MIC (Escherichia coli [7]) | MIC [8] | MIC (Klebsiella aerogenes [9]) | MIC (Aspergillus nidulans [10]) | MIC (Enterococcus faecalis [12]) | MIC (Aspergillus niger [13]) | Compound | MIC (Enterococcus faecalis [4]) [µM] | MIC (Aspergillus niger [6]; [20]) | MIC [11] [µM] | MIC (Candida albicans; [21]) [µM] | MIC (Klebsiella aerogenes [14]; [22]) [µM] | MIC (Proteus vulgaris) [µM] | MIC (Staphylococcus aureus [15]) | MIC (Staphylococcus aureus [16]) | MIC [18] | further results
1 | inactive | inactive | inactive | inactive | inactive | inactive | inactive | inactive | – | – | – | CC(=O)Nc1cc(C(=O)Nc2cc(C(=O)Nc3nc(C(=O)NCCCN(C)C)c(C(C)C)s3)n(C)c2)n(C)c1 | 74.5 (≈ 41.5 µg/mL) | 74.5 µM (≈ 41.5 µg/mL) | – | – | – | – | – | – | – | –
2 | inactive | – | inactive | inactive | inactive | inactive | inactive | inactive | inactive | inactive | inactive | CC(=O)Nc1cc(C(=O)Nc2cc(C(=O)Nc3cc(C(=O)NCCCN4CCOCC4)n(C)c3)n(CCC(C)C)c2)n(C)c1 | – | – | 140 (≈ 85.2 µg/mL) | – | – | – | – | – | – | –
3 | inactive | inactive | inactive | – | inactive | inactive | inactive | – | inactive | inactive | – | CC(=O)Nc1cc(C(=O)Nc2cc(C(=O)Nc3cc(C(=O)NCCCN(C)C)n(C)c3)n(C(C)C)c2)n(C)c1 | 73.5 (≈ 39.6 µg/mL) | – | 147 (≈ 79.2 µg/mL) | 153 (≈ 82.4 µg/mL) | 153 (≈ 82.4 µg/mL) | 153 (≈ 82.4 µg/mL) | – | – | – | MIC (Candida albicans): 147 µM (≈ 79.2 µg/mL); MIC (Klebsiella aerogenes [14]): 147 µM (≈ 79.2 µg/mL); MIC (Aspergillus niger [6]): 153 µM and 73.5 µM
4 | inactive | inactive | inactive | – | inactive | inactive | – | inactive | inactive | inactive | inactive | Cc1sc(NC=O)cc1C(=O)Nc1cc(C(=O)Nc2cc(C(=O)NCCCN(C)C)n(C)c2)n(C)c1 | – | – | – | 159 (≈ 81.7 µg/mL) | – | 79.6 (≈ 40.9 µg/mL) | – | – | – | –
5 | inactive | inactive | inactive | inactive | inactive | inactive | inactive | inactive | inactive | inactive | inactive | CC(C)n1cc(NC(=O)c2cc(NC=O)cn2C)cc1C(=O)Nc1cc(C(=O)NCCCN2CCOCC2)n(C)c1 | – | – | – | – | – | – | – | – | – | –
6 | inactive | inactive | inactive | inactive | – | inactive | – | – | inactive | inactive | – | CC(=O)Nc1cc(C(=O)Nc2cc(C(=O)Nc3cc(C(=O)NCCCN(C)C)n(C)c3)n(C)c2)c(C)s1 | – | 156 µM (≈ 82.3 µg/mL) | – | – | 156 (≈ 82.3 µg/mL) | 156 (≈ 82.3 µg/mL) | – | 156 µM (not active) (≈ 82.3 µg/mL) | – | –
7 | inactive | inactive | inactive | inactive | – | inactive | – | inactive | inactive | – | inactive | CN(C)CCCNC(=O)c1cc(NC(=O)c2cc(NC(=O)c3cc(NC=O)cn3C)cn2C)cn1C | 0.31 (≈ 0.154 µg/mL) | – | – | – | – | 164 (≈ 81.4 µg/mL) | – | 10 µM (≈ 4.97 µg/mL) | – | –

More lines, now with the values behind:

Row | Compound | MIC (Enterobacter cloacae) | MIC [1] | MIC (Staphylococcus aureus [2]) | MIC [3] | MIC (Staphylococcus aureus [5]) | MIC (Escherichia coli [7]) | MIC [8] | MIC (Klebsiella aerogenes [9]) | MIC (Aspergillus nidulans [10]) | MIC (Enterococcus faecalis [12]) | MIC (Aspergillus niger [13]) | MIC (Enterococcus faecalis [4]) [µM] | MIC (Aspergillus niger [6]; [20]) | MIC [11] [µM] | MIC (Candida albicans; [21]) [µM] | MIC (Klebsiella aerogenes [14]; [22]) [µM] | MIC (Proteus vulgaris) [µM] | MIC (Staphylococcus aureus [15]) | MIC (Staphylococcus aureus [16]) | MIC [18] | further results
8 | CC(C)n1cc(NC(=O)c2cc(NC=O)cn2C)cc1C(=O)Nc1cc(C(=O)NCCCN(C)C)n(C)c1 | inactive | inactive | – | inactive | inactive | inactive | – | – | inactive | – | – | 157 (≈ 82.4 µg/mL) | 157 µM (≈ 82.4 µg/mL) | – | – | 39.1 (≈ 20.5 µg/mL) | 157 (≈ 82.4 µg/mL) | 157 µM (≈ 82.4 µg/mL) | – | – | –
9 | CC(C)CCn1cc(NC(=O)c2cc(NC=O)cn2C)cc1C(=O)Nc1cc(C(=O)NCCCN2CCOCC2)n(C)c1 | inactive | inactive | – | inactive | inactive | inactive | inactive | inactive | inactive | inactive | – | – | 70.6 µM (≈ 42 µg/mL) | – | – | – | – | 70.6 µM (≈ 42 µg/mL) | – | – | –
10 | CC(=O)Nc1nc(C(=O)Nc2cc(C(=O)Nc3nc(C(=O)NCCCN(C)C)c(C(C)C)s3)n(C)c2)c(C(C)C)s1 | – | – | – | – | – | – | – | – | – | – | – | 4.3 (≈ 2.59 µg/mL) | 4.3 µM (≈ 2.59 µg/mL) | 17.5 (≈ 10.5 µg/mL) | 34.9 (≈ 21 µg/mL) | 69.8 (≈ 42.1 µg/mL) | 69.8 (≈ 42.1 µg/mL) | 4.3 µM (≈ 2.59 µg/mL) | 4.3 µM (≈ 2.59 µg/mL) | 69.8 µM (≈ 42.1 µg/mL) | MIC (Escherichia coli [17]): 70 µM (≈ 42.2 µg/mL)
11 | Cc1sc(NC(=O)c2cc(NC=O)cn2C)cc1C(=O)Nc1cc(C(=O)NCCCN(C)C)n(C)c1 | – | – | – | – | – | – | – | – | – | – | – | 79.6 (≈ 40.9 µg/mL) | 159 µM (≈ 81.7 µg/mL) | 159 (≈ 81.7 µg/mL) | 159 (≈ 81.7 µg/mL) | 159 (≈ 81.7 µg/mL) | 79.6 (≈ 40.9 µg/mL) | 159 µM (≈ 81.7 µg/mL) | 39.8 µM (≈ 20.4 µg/mL) | 159 µM (≈ 81.7 µg/mL) | MIC (Escherichia coli [17]): 159 µM (≈ 81.7 µg/mL); MIC (Aspergillus nidulans [19]): 159 µM (≈ 81.7 µg/mL)
12 | CCn1cc(NC(=O)c2nc(NC(=O)c3nc(NC=O)cn3CC)cn2CC)nc1C(=O)NCCCN(C)C | inactive | inactive | inactive | inactive | – | inactive | inactive | inactive | inactive | inactive | inactive | – | – | – | – | – | – | – | 19 µM (≈ 10.3 µg/mL) | – | –
13 | Cc1oc(CNC(=O)c2cc(NC(=O)c3cc(NC=O)cn3C)cn2C)nc1C(=O)NCCCN(C)C | – | inactive | – | inactive | inactive | inactive | inactive | inactive | – | inactive | – | – | 160 µM (not active) (≈ 82 µg/mL) | – | – | – | – | 160 µM (not active) (≈ 82 µg/mL) | – | 160 µM (not active) (≈ 82 µg/mL) | MIC (Aspergillus nidulans [19]): 160 µM (not active) (≈ 82 µg/mL)
14 | CC(=O)Nc1nc(C(=O)Nc2cc(C(=O)Nc3cc(C(=O)NCCCN(C)C)n(C)c3)n(C)c2)c(C(C)C)s1 | – | – | – | – | – | – | – | – | – | – | – | 74.5 (≈ 41.5 µg/mL) | 149 µM (≈ 82.9 µg/mL) | 74.6 (≈ 41.5 µg/mL) | 74.6 (≈ 41.5 µg/mL) | 149 (≈ 82.9 µg/mL) | 149 (≈ 82.9 µg/mL) | 149 µM (≈ 83.1 µg/mL) | 70 µM (≈ 39 µg/mL) | 149 µM (≈ 82.9 µg/mL) | MIC (Escherichia coli [17]): 149 µM (≈ 82.9 µg/mL)
15 | CC(C)n1cc(NC(=O)c2cc(NC(=O)c3cc(NC=O)cn3C(C)C)cn2C)cc1C(=O)NCCCN(C)C | inactive | inactive | – | – | inactive | inactive | inactive | inactive | – | inactive | inactive | – | – | – | 75 (≈ 41.5 µg/mL) | – | – | 150 µM (≈ 82.9 µg/mL) | – | – | MIC (Aspergillus nidulans [19]): 150 µM (≈ 82.9 µg/mL)
16 | CC(C)CCn1cc(NC(=O)c2cc(NC=O)cn2C)cc1C(=O)Nc1cc(C(=O)NCCCN(C)C)n(C)c1 | – | – | – | – | – | inactive | – | – | inactive | – | 150 µM (≈ 82.9 µg/mL) | 57.5 (≈ 31.8 µg/mL) | – | 37.5 (≈ 20.7 µg/mL) | 150 (≈ 82.9 µg/mL) | 37.5 (≈ 20.7 µg/mL) | 150 (≈ 82.9 µg/mL) | 150 µM (≈ 82.9 µg/mL) | 150 µM (≈ 82.9 µg/mL) | 150 µM (≈ 82.9 µg/mL) | –
